STAT3 act: activators of IL-6 induced STAT3 signaling | hit rate 0.91% among 190,000 | U3A cells, IL-6 STAT3-luciferase reporter, luminescence; 100% = signal with IL-6 EC80 alone | activation (% of control), % at 5.6 µM;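 active = activation above the screen-wide mean of compound activation plus 3 SD, cut at about 130% in these data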;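 also: 0% = background luminescence of wells with medium and substrate only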
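Detection: reporter luminescence signal / Assay system: STAT1-lacking human U3A cells, STAT3 luciferase reporter / Incubation: compound pre-incubation 1 h before IL-6, then 6 h stimulation at 37 °C / Control set: IL-6-only high control / Read-out: % activation relative to IL-6 control / Probe or stimulus: Interleukin-6, 33 ng/mL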
STAT1 inh: inhibitors of IFN-gamma induced STAT1 signaling | NIH 3T3 STAT1-luciferase reporter, luminescence | inhibition, % at 5.5 µM | hit rate 0.35% among 200,000;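 active = inhibition above a set limit, the mean inhibition across all tested compounds plus 3 SD, cut at about 34% in these data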;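 also: 0% = IFN-gamma with DMSO and 100% = IFN-gamma with 300 µM nifuroxazide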
STAT1 activator: increases IFN-gamma driven STAT1 reporter signal; NIH 3T3 STAT1-luciferase reporter, luminescence; 100% = IFN-gamma alone, no compound; activation (% of control), % at 5.5 µM; hit rate 2.6% among 200,000; AID 932;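 active = activation above the screen-wide mean activation plus 3 SD, cut at about 130% in these data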;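 also: raw ratio to IFN-gamma control signal so 100% means no change and 0% no light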
STAT3 inh: reduces IL-6 driven STAT3 reporter signal; U3A cells, IL-6 STAT3-luciferase reporter, luminescence; host cell line lacks STAT1; AID 862; hit rate 0.89% among 190,000; inhibition, % at 5.5 µM;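 active = inhibition above the mean inhibition across all screened compounds plus 3 SD, cut at about 44% in these data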;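 also: 0% = DMSO only wells and 100% = 100 µM nifuroxazide control wells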
Numbers without * were called inactive; . = not tested or not shown. This is a sample that favours compounds with a hit; in the whole collection about 4.3% have one here.

SMILES	STAT3 act	STAT1 inh	STAT1 activator	STAT3 inh
Oc1[nH]c2ccccc2c1N=Nc1ccccc1F	154*	-58	151*	-69
NC(=O)C1CCN(C(=O)CCSc2ccc(Cl)cc2)CC1	107	-15	114	-6
Cc1nn2cc(-c3ccc(N)cc3)nc2s1	117	-42	139*	-15
c1csc(CNc2ncnc3sccc23)c1	49	25	77	66*
Cc1cc(C)c2nc3nc(C)c(C)cc3c(N)c2c1	122	-46	143*	-19
O=C(COC(=O)Cn1cnc2ccccc21)Nc1ccc2c(c1)OCCO2	97	-5	104	8
CCOc1ccc(-c2nnc(-c3ccncc3)o2)cc1OCC	111	-8	107	-5
CN(C)S(=O)(=O)c1cccc(C(=O)OCC(=O)NC2CCCc3ccccc32)c1 (centres undefined)	104	2	98	-5
O=C(CC(Nc1ccc(F)cc1)C(=O)O)c1ccccc1 (centres undefined)	55	-52	148*	54*
CC(=O)/C(=N\Nc1ccc(C)cc1)Sc1nncn1C	126	-1	101	-26
Cc1csc2c(=O)[nH]cnc12	97	4	96	6
CN1CCN(/C=N/c2sc3c(c2C#N)CCCCC3)CC1	110	-50	146*	-10
O=C(Nc1ccc2c(c1)OCO2)C1CCN(C(=O)c2ccc(Br)cc2)CC1	104	-14	113	5
CCn1ccc(C(=O)Nc2ccccc2SC)n1	111	-45	140*	1
COCCn1c(C)cc(C2=NNC(=Nc3ccc(OC)cc3)SC2)c1C	112	-2	102	-9
CCc1nnc2sc(-c3ccc(NC(=O)c4ccco4)cc3)nn12	81	8	92	29
O=C(Nc1ccc(N2CCCCC2)cc1)c1ccc2c(c1)OCCO2	75	-36	133*	33
CC(=O)Nc1ccc(S(=O)(=O)N2CCCC2C(=O)Nc2ccc3c(c2)OCCO3)cc1 (centres undefined)	98	2	97	5
Cc1cccc(-c2nnc3n2N=C(c2ccccc2)CS3)c1	87	3	97	18
O=C(NC(=S)Nc1ccccc1N1CCCCC1)c1ccccc1	104	-10	108	-1
COc1ccccc1-n1c(-c2ccc(Cl)cc2)c[nH]c1=S	102	-1	100	3
COc1ccc(N=C2S/C(=C\c3cc(C)n(C)c3C)C(=O)N2C)cc1	99	0	100	3
CC(C)(C)c1ccc(-c2nc(C#N)c(NCc3ccncc3)o2)cc1	107	-34	131*	-2
CCn1c(SCC(=O)c2c[nH]c3ccccc23)nnc1-c1cccs1	113	10	98	-12
NC(=O)NNC1=Nc2cccc3cccc1c23	79	1	98	29
SMILES	STAT3 act	STAT1 inh	STAT1 activator	STAT3 inh
CCN(CC)c1nc(-c2cccc(OC)c2O)nc2ccccc12	128	0	100	-29
O=S(=O)([N-]c1nc2ccccc2nc1-[n+]1ccc(-c2ccncc2)cc1)c1ccccc1	111	-31	129*	-8
O=C1C(=O)N(CCN2CCOCC2)C(c2ccccn2)/C1=C(/O)c1ccc(F)cc1 (centres undefined)	104	-6	106	0
O=C(Nc1cnc2sccn2c1=O)c1ccc(Cl)cc1Cl	68	-35	132*	42
Oc1ccccc1CNc1ccc(OC(F)(F)F)cc1	89	-10	107	17
O=C(N/N=C/c1cccc(F)c1)c1csc2c1CCCC2	102	-48	142*	-2
N/C(=N\OC(=O)c1ccccc1)c1ccncc1	98	-18	115	9
COc1ccc(-n2c(-c3ccc(Br)cc3)nc(=S)c3c2CCCC3)cc1	103	-7	106	-4
CCCNC(=O)c1cc(-c2ccco2)on1	103	-21	120	0
Cc1ccccc1OCc1nnc2c3cnn(C)c3ncn12	99	-43	139*	7
COc1ccc(C(=O)Nc2ccc(N3CCCC3)cc2)cc1	89	-1	101	18
Cc1sc2ncn(CC(=O)NCC3COc4ccccc4O3)c(=O)c2c1S(=O)(=O)N1CCCCC1 (centres undefined)	87	0	99	25
COCCCN=C(c1ccco1)n1c(=S)nc(-c2ccco2)n(CCCOC)c1=S	114	-10	109	-14
O=C(Nc1ccccc1C(=O)N/N=C/c1ccncc1)c1ccccc1	45	54*	50	67*
COc1cccc(-c2noc(-c3ccc(Cl)nc3)n2)c1	144*	-58	151*	-35
Cn1ccnc1SCC(=O)Nc1ccc2ccccc2c1	74	-37	140*	35
CC(=O)Nc1ccc(Nc2ncnc3c2cnn3-c2cccc(C)c2)cc1	97	-48	144*	6
CN1CCN(/N=C/c2ccc(Br)cc2)CC1	100	-32	129*	3
S=C(NCCc1ccccc1)Nc1ccccn1	110	-37	133*	-7
c1ccn2cc(-c3ccc4c(c3)OCCO4)nc2c1	26	60*	44	90*
COc1ccc2nc(NC(=O)CSc3nnnn3C3CCCCC3)sc2c1	100	7	94	6
Nc1nc(CSc2ccccc2)nc(N2CCCCC2)n1	111	-48	142*	-5
CC(C)C1CC(CCN)(Cc2ccccc2)CCO1 (centres undefined)	102	-2	100	1
CCCC1=Nc2cc(C(=O)NCCCOC(C)C)ccc2Sc2ccccc21	98	10	91	8
O=C(N/N=C/C1C(c2ccccc2)C1(Cl)Cl)c1cccc(Cl)c1 (centres undefined)	107	-13	112	-13
SMILES	STAT3 act	STAT1 inh	STAT1 activator	STAT3 inh
COc1cc(/C=C(\C#N)c2nc3ccccc3[nH]2)c([N+](=O)[O-])cc1OCc1ccccc1	137*	-5	104	-36
Cc1sc2ncnc(NCC3(N4CCOCC4)CCCCC3)c2c1C	104	1	99	-1
O=C(Nc1ccc(Cl)cc1Cl)C1=Cc2ccccc2OC1	81	-45	141*	26
Cc1ccc2nc(N/N=C/c3ccco3)cc(C)c2c1	103	-44	138*	0
COCCNC(=O)C(NC(=O)C1CCC(C)CC1)C(C)C (centres undefined)	111	1	97	-13
CCCCOC(=O)Nc1nc2ccc(OC)cc2s1	90	-21	119	15
Cc1ccc(O)c(C=Nc2cc(C)ccc2O)c1	111	7	93	-9
CC(=O)c1c(C)[nH]c(C(=O)Nc2nc(C)cs2)c1C	30	70*	34	85*
Cc1cnccc1CNC(=O)CC1C(=O)NCCN1CC(C)(C)C (centres undefined)	104	-2	100	-2

Source: PubChem
